Source: ChEMBL document CHEMBL4706494, “Design, synthesis characterization and biological evaluation of novel multi-isoform ALDH inhibitors as potential anticancer agents” (Eur J Med Chem, 2020)
Calls of active or inactive are those of the source. The rule behind the calls is not given here.

Legend:
[1] = target: T1, Aldehyde dehydrogenase, dimeric NADP-preferring (Homo sapiens, UniProt P30838); test: Inhibition of ALDH3A1 (unknown origin) assessed as NADH formation using 4-nitrobenzaldehyde as substrate
T1 sequence (P30838 whole entry): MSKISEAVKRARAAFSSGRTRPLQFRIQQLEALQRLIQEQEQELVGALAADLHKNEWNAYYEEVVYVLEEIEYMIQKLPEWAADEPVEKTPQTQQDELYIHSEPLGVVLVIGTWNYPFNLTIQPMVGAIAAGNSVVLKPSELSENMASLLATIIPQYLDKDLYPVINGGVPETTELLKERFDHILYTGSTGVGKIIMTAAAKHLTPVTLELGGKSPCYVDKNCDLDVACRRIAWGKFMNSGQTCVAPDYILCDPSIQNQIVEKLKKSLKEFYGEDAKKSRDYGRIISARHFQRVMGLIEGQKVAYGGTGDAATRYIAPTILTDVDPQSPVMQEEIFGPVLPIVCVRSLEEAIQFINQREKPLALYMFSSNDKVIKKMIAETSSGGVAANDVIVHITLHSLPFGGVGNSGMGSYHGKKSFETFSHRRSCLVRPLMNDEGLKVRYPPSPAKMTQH
How it was run: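 Protein at 0.2 µg/mL exposed 15 min to graded inhibitor concentrations. 1 mM 4-nitrobenzaldehyde substrate with NAD+ then added, run as for the ALDH1A1 assay.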

[2] = target: T2, Aldehyde dehydrogenase 1A1 (Homo sapiens, UniProt P00352); test: Inhibition of ALDH1A1 (unknown origin) assessed as NADH formation using propionaldehyde as substrate
T2 sequence (P00352 whole entry): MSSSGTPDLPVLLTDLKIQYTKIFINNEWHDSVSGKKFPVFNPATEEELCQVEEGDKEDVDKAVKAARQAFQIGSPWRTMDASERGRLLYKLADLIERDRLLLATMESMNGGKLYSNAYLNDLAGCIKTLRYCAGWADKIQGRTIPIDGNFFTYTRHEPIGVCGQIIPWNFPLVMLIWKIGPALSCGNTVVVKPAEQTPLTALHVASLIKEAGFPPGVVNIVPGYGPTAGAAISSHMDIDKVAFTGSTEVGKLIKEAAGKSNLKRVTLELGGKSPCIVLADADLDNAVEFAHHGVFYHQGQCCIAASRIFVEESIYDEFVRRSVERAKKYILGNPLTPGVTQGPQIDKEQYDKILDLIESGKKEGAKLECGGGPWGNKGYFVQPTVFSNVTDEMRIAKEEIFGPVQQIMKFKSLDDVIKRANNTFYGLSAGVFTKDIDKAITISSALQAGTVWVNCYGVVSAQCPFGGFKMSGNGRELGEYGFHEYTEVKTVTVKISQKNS

[3] = target: T3, Aldehyde dehydrogenase, mitochondrial (Homo sapiens, UniProt P05091); test: Inhibition of ALDH2 (unknown origin) assessed as NADH formation using acetaldehyde as substrate
T3 sequence (P05091 whole entry): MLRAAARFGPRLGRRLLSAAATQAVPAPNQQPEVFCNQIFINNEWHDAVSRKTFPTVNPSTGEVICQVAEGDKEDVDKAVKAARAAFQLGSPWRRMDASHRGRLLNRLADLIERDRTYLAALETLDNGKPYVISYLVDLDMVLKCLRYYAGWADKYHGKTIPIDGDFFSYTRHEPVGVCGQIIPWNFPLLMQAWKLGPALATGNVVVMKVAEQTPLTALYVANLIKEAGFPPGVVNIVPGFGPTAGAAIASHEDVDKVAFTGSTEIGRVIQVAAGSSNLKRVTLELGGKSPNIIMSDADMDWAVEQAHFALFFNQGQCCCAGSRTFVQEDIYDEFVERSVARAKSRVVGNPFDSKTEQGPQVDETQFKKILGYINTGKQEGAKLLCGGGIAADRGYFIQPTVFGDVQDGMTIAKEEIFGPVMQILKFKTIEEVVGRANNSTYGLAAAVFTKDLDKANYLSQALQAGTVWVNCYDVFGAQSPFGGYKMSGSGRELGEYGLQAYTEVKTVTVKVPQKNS
How it was run: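 Enzyme at 0.5 µg/mL preincubated 15 min with varied inhibitor concentrations. Reaction started with 2 mM acetaldehyde plus NAD+ in buffer, as for the ALDH1A1 assay.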

UACC-903 = test: Antiproliferative activity against human UACC 903 cells measured after 72 hrs by MTS assay; assay type: functional, cell-based; details: UACC-903, 72 h
How it was run: (§1)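 Cells seeded at 5,000 per well, left overnight at 37°C in 5% CO2, then exposed to a range of compound concentrations for 72 h. IC50 was fitted from dose-response curves, 3 independent experiments, reported as mean + SD.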

[4] = Antiproliferative activity against human 1205Lu cells measured after 72 hrs by MTS assay; assay type: functional, cell-based; how it was run: as §1
HCT-116 [5] = test: Antiproliferative activity against human HCT116 cells measured after 72 hrs by MTS assay; assay type: functional, cell-based; details: HCT-116, 72 h; how it was run: as §1
HT-29 = test: Antiproliferative activity against human HT-29 cells measured after 72 hrs by MTS assay; assay type: functional, cell-based; details: HT-29, 72 h; how it was run: as §1
NCI-H929 = test: Antiproliferative activity against human NCIH929 cells measured after 72 hrs by MTS assay; assay type: functional, cell-based; details: NCI-H929, 72 h; how it was run: as §1
U-266 = test: Antiproliferative activity against human U266 cells measured after 72 hrs by MTS assay; assay type: functional, cell-based; details: U-266, 72 h; how it was run: as §1
RPMI-8226 = test: Antiproliferative activity against human RPMI8226 cells measured after 72 hrs by MTS assay; assay type: functional, cell-based; details: RPMI-8226, 72 h; how it was run: as §1
[6] = Antiproliferative activity against human MM.1R cells measured after 72 hrs by MTS assay; assay type: functional, cell-based; how it was run: as §1
MM1.S = test: Antiproliferative activity against human MM.1S cells measured after 72 hrs by MTS assay; assay type: functional, cell-based; how it was run: as §1
[7] = Cytotoxicity against human FF2441 cells measured after 72 hrs by MTS assay; assay type: cell-based; details: FF2441, 72 h; how it was run: as §1
[8] = Toxicity in Swiss-Webster mouse assessed as body weight loss at 5 mg/kg/day, ip for 14 days; assay type: organism-based; details: in vivo, 336 h, time 14 day
How it was run: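 Swiss-Webster mice received 5 mg/kg/day i.p. once daily for 14 days. Body weight, behaviour and physical distress were monitored, with % weight change compared against DMSO vehicle controls.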

HCT-116 [9] = test: Induction of ROS production in human HCT-116 cells at 5 uM incubated for 24 hrs by DCFDA staining based fluorescence microscopic analysis; assay type: functional, cell-based
HCT-116 [10] = test: Induction of ROS production in human HCT-116 cells at 5 uM incubated for 24 hrs in presence of NAC by DCFDA staining based fluorescence microscopic analysis; assay type: functional, cell-based
HCT-116 [11] = test: Induction of lipid peroxidation in human HCT-116 cells at 5 uM incubated for 24 hrs by TBARS assay; assay type: functional, cell-based
How it was run: (§2)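 HCT116 cells treated 24 h with 5 µM compound, with or without 10 mM NAC. Pellets were sonicated on ice in PBS and lipids hydrolysed with acetic acid/NaOH. Free MDA was reacted with TBA and read at 530 nm, compared with DMSO control.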

HCT-116 [12] = test: Induction of lipid peroxidation in human HCT-116 cells at 5 uM incubated for 24 hrs in presence of NAC by TBARS assay; assay type: functional, cell-based; how it was run: as §2
HCT-116 [13] = test: Induction of apoptosis in human HCT-116 cells at 5 uM incubated for 24 hrs by annexinV- and […] staining based flow cytometry; assay type: functional, cell-based
How it was run: (§3)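 HCT116 cells treated 24 h with 5 µM compound, with or without 10 mM NAC. Cells were detached, PBS-washed, stained with Annexin-V-PE and 7-AAD, and analysed by flow cytometry. Annexin-V/7-AAD double-positive cells were scored as late apoptotic, relative to DMSO control.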

HCT-116 [14] = test: Induction of apoptosis in human HCT-116 cells at 5 uM incubated for 24 hrs in presence of NAC by annexinV- and […] staining based flow cytometry; assay type: functional, cell-based; how it was run: as §3
HCT-116 [15] = test: Induction of cell cycle arrest in human HCT-116 cells assessed as accumulation of cells at G2/M phase at 5 uM incubated for 24 hrs by PI staining based flow cytometry; assay type: functional
How it was run: (§4)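 HCT116 cells given 5 µM compound for 24 h, with or without 10 mM NAC. Cells were detached, PBS-washed, fixed in 70% ethanol and stained with propidium iodide. DNA content read by flow cytometry for cell-cycle distribution.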

HCT-116 [16] = test: Induction of cell cycle arrest in human HCT-116 cells assessed as accumulation of cells at G2/M phase at 5 uM incubated for 24 hrs in presence of NAC by PI staining based flow cytometry; assay type: functional; how it was run: as §4

SMILES | IC50 [1] [nM] | IC50 [2] [nM] | IC50 [3] [nM] | also measured
N=C(N)[Se]Cc1ccc(CN2C(=O)C(=O)c3cc(F)ccc32)cc1 | 2360 | – | – | –
N=C(N)SCc1ccc(CN2C(=O)C(=O)c3cc(F)ccc32)cc1 | 2860 | – | – | –
N=C(N)[Se]Cc1ccc(CN2C(=O)C(=O)c3cccc(Cl)c32)cc1 | > 10000 | > 10000 | > 10000 | –
N=C(N)[Se]Cc1ccc(CN2C(=O)C(=O)c3cc(Cl)ccc32)cc1 | 2770 | – | – | –
N=C(N)[Se]Cc1ccc(CN2C(=O)C(=O)c3cc(F)cc(Br)c32)cc1 | 368 | 420 | 1920 | –
N=C(N)SCc1ccc(CN2C(=O)C(=O)c3ccccc32)cc1 | 4200 | – | – | –
N=C(N)[Se]Cc1ccc(CN2C(=O)C(=O)c3cc(Br)cc(Br)c32)cc1 | 333 | 397 | 2010 | –
N=C(N)SCc1ccc(CN2C(=O)C(=O)c3cccc(F)c32)cc1 | 241 | 598 | > 10000 | –
N=C(N)[Se]Cc1ccc(CN2C(=O)C(=O)c3cccc(Br)c32)cc1 | > 10000 | – | – | –
N=C(N)SCc1ccc(CN2C(=O)C(=O)c3cccc(C(F)(F)F)c32)cc1 | 246 | – | – | –
N=C(N)[Se]Cc1ccc(CN2C(=O)C(=O)c3cccc(C(F)(F)F)c32)cc1 | 251 | 657 | 3490 | –
Br.N=C(N)SCc1ccc(CN2C(=O)C(=O)c3cc(C(F)(F)F)ccc32)cc1 | 360 | 334 | 2140 | IC50 (UACC-903): 5700 nM; IC50 [4]: 5700 nM; IC50 (HCT-116 [5]): 5700 nM; IC50 (HT-29): 4900 nM; IC50 (NCI-H929): 1500 nM; IC50 (U-266): 2600 nM; IC50 (RPMI-8226): 1600 nM; IC50 [6]: 1700 nM; IC50 (MM1.S): 2200 nM; IC50 [7]: 20700 nM; Activity [8]: 2%; Activity (HCT-116 [9]): Active; Activity (HCT-116 [10]): inactive; Activity (HCT-116 [11]): Active; Activity (HCT-116 [12]): inactive; Activity (HCT-116 [13]): Active; Activity (HCT-116 [14]): inactive; Activity (HCT-116 [15]): Active; Activity (HCT-116 [16]): inactive
N=C(N)[Se]Cc1ccc(CN2C(=O)C(=O)c3cccc(F)c32)cc1 | 246 | – | – | –
N=C(N)SCc1ccc(CN2C(=O)C(=O)c3cc(Br)ccc32)cc1 | 4880 | 8520 | > 10000 | –
Br.N=C(N)SCc1ccc(CN2C(=O)C(=O)c3cc(Cl)cc(Cl)c32)cc1 | 219 | 279 | 1640 | IC50 (UACC-903): 3000 nM; IC50 [4]: 2400 nM; IC50 (HCT-116 [5]): 3200 nM; IC50 (HT-29): 2600 nM; IC50 (NCI-H929): 700 nM; IC50 (U-266): 2700 nM; IC50 (RPMI-8226): 1300 nM; IC50 [6]: 1600 nM; IC50 (MM1.S): 1600 nM; IC50 [7]: 5400 nM; Activity [8]: 10%
O=C1C(=O)N(Cc2ccccc2)c2ccccc21 | – | – | – | IC50 (UACC-903): > 100000 nM; IC50 [4]: > 100000 nM; IC50 [7]: > 100000 nM
N=C(N)SCc1ccc(CN2C(=O)C(=O)c3cc(F)cc(Br)c32)cc1 | 219 | – | – | –
N=C(N)[Se]Cc1ccc(CN2C(=O)C(=O)c3cc(Cl)cc(Cl)c32)cc1 | 327 | – | – | –
N=C(N)[Se]Cc1ccc(CN2C(=O)C(=O)c3cc(Br)ccc32)cc1 | 344 | – | – | –
N=C(N)SCc1ccc(CN2C(=O)C(=O)c3cccc(Cl)c32)cc1 | 3590 | 177 | > 10000 | –
N=C(N)[Se]Cc1ccc(CN2C(=O)C(=O)c3cc(C(F)(F)F)ccc32)cc1 | 1520 | – | – | –
N=C(N)SCc1ccc(CN2C(=O)C(=O)c3cccc(Br)c32)cc1 | 6320 | – | – | –
N=C(N)[Se]Cc1ccc(CN2C(=O)C(=O)c3ccccc32)cc1 | 4010 | – | – | –
N=C(N)SCc1ccc(CN2C(=O)C(=O)c3cc(Cl)ccc32)cc1 | 3070 | – | – | –
